Results as given in ChEMBL document CHEMBL5346889, “Discovery of 4-oxo-N-phenyl-1,4-dihydroquinoline-3-carboxamide derivatives as novel anti-inflammatory agents for the treatment of acute lung injury and sepsis” (Eur J Med Chem, 2023).
Activity calls are given as the source filed them. No cut-off for these calls is given here.

Assays:
J774.A1 [1] = assay: Antiinflammatory activity in LPS-induced mouse J774.A1 cells assessed as inhibition of LPS-induced TNF-alpha release at 10 uM preincubated for 30 mins followed by LPS stimulation for 24 hrs by ELISA method; type: functional; conditions: time 24.5 hrs
Procedure, shortened: (§1)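 J774A.1 macrophages pretreated 30 min at 10 μM, then challenged with LPS 0.5 μg/mL for 24 h at 37 °C, 5% CO2. Medium IL-6 and TNF-α measured by ELISA, normalized to total lysate protein.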

J774.A1 [2] = assay: Antiinflammatory activity in LPS-induced mouse J774.A1 cells assessed as inhibition of LPS-induced IL-6 release at 10 uM preincubated for 30 mins followed by LPS stimulation for 24 hrs by ELISA method; type: functional; conditions: time 24.5 hrs; procedure, shortened: as §1
J774.A1 [3] = assay: Cytotoxicity against mouse J774.A1 cells assessed as reduction in cell viability at 10 uM incubated for 24 hrs by MTT assay; type: functional, cell-based
Procedure, shortened: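 J774A.1 macrophages exposed to 10 μM for 24 h; MTT at 5 mg/mL added for 4 h; absorbance read at 490 nm; viability expressed as percent of DMSO control.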

J774.A1 [4] = assay: Antiinflammatory activity in LPS-induced mouse J774.A1 cells assessed as inhibition of LPS-induced TNF-alpha release preincubated for 30 mins followed by LPS stimulation for 24 hrs by ELISA method; type: functional, cell-based
Procedure, shortened: (§2)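 Dose-response in J774A.1 cells: 30 min pretreatment at 10, 5, 2.5 or 1.25 μM, then LPS 0.5 μg/mL for 24 h. IL-6 and TNF-α by ELISA, normalized to lysate protein; IC50 from the dose-response; 3 independent experiments, mean ± SEM.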

J774.A1 [5] = assay: Antiinflammatory activity in LPS-induced mouse J774.A1 cells assessed as inhibition of LPS-induced IL-6 release preincubated for 30 mins followed by LPS stimulation for 24 hrs by ELISA method; type: functional, cell-based; procedure, shortened: as §2
Mus musculus [6] = assay: Protection against LPS-induced C57/BL6 mouse acute lung injury model assessed as improvement in structural distruption of lung tissue at 20 mg/kg via oral gavage preincubated for 30 mins followed by LPS stimulation for 6 hrs; type: functional, organism-based; conditions: time 6.5 hrs
Procedure, shortened: (§3)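 Mice dosed 20 mg/kg by gavage (dexamethasone 20 mg/kg comparator), intratracheal LPS 5 mg/kg 30 min later, killed at 6 h. Right upper lobe fixed in paraformaldehyde, H&E; lung wet/dry ratio; BALF protein, total cells and neutrophils counted; n = 5 mice per group, mean ± SEM.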

Mus musculus [7] = assay: Protection against LPS-induced C57/BL6 mouse acute lung injury model assessed as improvement in alveolar wall thickening at 20 mg/kg via oral gavage preincubated for 30 mins followed by LPS stimulation for 6 hrs; type: functional, organism-based; conditions: time 6.5 hrs; procedure, shortened: as §3
Mus musculus [8] = assay: Protection against LPS-induced C57/BL6 mouse acute lung injury model assessed as reduction in lung wet/dry ratio at 20 mg/kg via oral gavage preincubated for 30 mins followed by LPS stimulation for 6 hrs; type: functional, organism-based; conditions: time 6.5 hrs; procedure, shortened: as §3
Mus musculus [9] = assay: Protection against LPS-induced C57/BL6 mouse acute lung injury model assessed as reduction in protein concentration in BALF at 20 mg/kg via oral gavage preincubated for 30 mins followed by LPS stimulation for 6 hrs; type: functional, organism-based; conditions: time 6.5 hrs; procedure, shortened: as §3
Mus musculus [10] = assay: Protection against LPS-induced C57/BL6 mouse acute lung injury model assessed as reduction in number of total cells in BALF at 20 mg/kg via oral gavage preincubated for 30 mins followed by LPS stimulation for 6 hrs; type: functional, organism-based; conditions: time 6.5 hrs; procedure, shortened: as §3
Mus musculus [11] = assay: Protection against LPS-induced C57/BL6 mouse acute lung injury model assessed as reduction in number of neutrophils in BALF at 20 mg/kg via oral gavage preincubated for 30 mins followed by LPS stimulation for 6 hrs; type: functional, organism-based; conditions: time 6.5 hrs; procedure, shortened: as §3
Mus musculus [12] = assay: Antiinflammatory activity in LPS-induced C57/BL6 mouse acute lung injury model assessed as decrease in IL-6 expression level at 20 mg/kg via oral gavage preincubated for 30 mins followed by LPS stimulation for 6 hrs by RT-qPCR method; type: functional, organism-based; conditions: time 6.5 hrs
Procedure, shortened: (§4)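 Male C57BL/6 mice, six weeks old, n = 8 per group. Dosed 20 mg/kg orally 30 min before intratracheal LPS 5 mg/kg; dexamethasone 20 mg/kg as comparator. Lung tissue collected 6 h after LPS. RNA extracted with TRIzol; IL-6 and TNF-α transcripts by RT-qPCR, normalized to β-actin; n = 5 mice per group, mean ± SEM.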

Mus musculus [13] = assay: Antiinflammatory activity in LPS-induced C57/BL6 mouse acute lung injury model assessed as decrease in TNF-alpha expression level at 20 mg/kg via oral gavage preincubated for 30 mins followed by LPS stimulation for 6 hrs by RT-qPCR method; type: functional, organism-based; conditions: time 6.5 hrs; procedure, shortened: as §4
Mus musculus [14] = assay: Antiinflammatory activity in LPS-induced C57/BL6 mouse acute lung injury model assessed as reduction in macrophage infiltration at 20 mg/kg via oral gavage preincubated for 30 mins followed by LPS stimulation for 6 hrs by immunohistochemical staining based analysis; type: functional, organism-based; conditions: time 6.5 hrs
Procedure, shortened: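 Same ALI model: 20 mg/kg oral, intratracheal LPS 5 mg/kg 30 min later, lungs at 6 h. Paraffin sections given citrate (pH 6.5) antigen retrieval, 3% H2O2 and 5% BSA block, anti-F4/80 12 h at 4 °C, HRP secondary, DAB and hematoxylin; F4/80 positivity quantified; n = 5 per group.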

Mus musculus [15] = assay: Antiinflammatory activity in LPS-induced C57/BL6 mouse acute lung injury model assessed as decrease in IL-6 level in BALF at 20 mg/kg via oral gavage preincubated for 30 mins followed by LPS stimulation for 6 hrs by ELISA; conditions: time 6.5 hrs
Mus musculus [16] = assay: Antiinflammatory activity in LPS-induced C57/BL6 mouse acute lung injury model assessed as decrease in IL-6 level in serum at 20 mg/kg via oral gavage preincubated for 30 mins followed by LPS stimulation for 6 hrs by ELISA; conditions: time 6.5 hrs
Mus musculus [17] = assay: Antiinflammatory activity in LPS-induced C57/BL6 mouse acute lung injury model assessed as decrease in TNF-alpha level in BALF at 20 mg/kg via oral gavage preincubated for 30 mins followed by LPS stimulation for 6 hrs by ELISA; conditions: time 6.5 hrs
Mus musculus [18] = assay: Antiinflammatory activity in LPS-induced C57/BL6 mouse acute lung injury model assessed as decrease in TNF-alpha level in serum at 20 mg/kg via oral gavage preincubated for 30 mins followed by LPS stimulation for 6 hrs by ELISA; conditions: time 6.5 hrs

Compound | inhibition (J774.A1 [1]) | inhibition at 10 µM (J774.A1 [2]) | inhibition at 10 µM (J774.A1 [1]) | also measured
COc1cc2nccc(Oc3cccc(NC(=O)c4cn(-c5ccccc5)c5ccccc5c4=O)c3)c2cc1OC | inactive | 44.8% |  | 
COc1cc2nccc(Oc3ccc(NC(=O)c4cn(-c5ccc(Cl)cc5)c5ccccc5c4=O)cc3)c2cc1OC |  | 32% | 63.5% | 
COc1cc2ncnc(Oc3ccc(NC(=O)c4cn(-c5ccc(Cl)cc5)c5ccccc5c4=O)cc3)c2cc1OC | inactive | 30.5% |  | 
COc1cc2ncnc(Oc3ccc(NC(=O)c4cn(-c5ccc(F)cc5)c5ccccc5c4=O)cc3)c2cc1OC |  | 57% | 48% | 
COc1cc2nccc(Oc3ccc(NC(=O)c4cn(-c5ccc(F)c(Cl)c5)c5ccccc5c4=O)cc3)c2cc1OC |  | 62.2% | 67.7% | 
COc1cc2nccc(Oc3cccc(NC(=O)c4cn(-c5ccc(Cl)cc5)c5ccccc5c4=O)c3)c2cc1OC | inactive | 60.2% |  | 
COc1cc2ncnc(Oc3cccc(NC(=O)c4cn(-c5ccccc5)c5ccccc5c4=O)c3)c2cc1OC | inactive | 42.4% |  | 
COc1cc2nccc(Oc3cccc(NC(=O)c4cn(-c5ccc(F)c(Cl)c5)c5ccccc5c4=O)c3)c2cc1OC |  | 49.7% | 32.6% | 
COc1cc2ncnc(Oc3cccc(NC(=O)c4cn(-c5ccc(Br)cc5F)c5ccccc5c4=O)c3)c2cc1OC | inactive |  |  | inhibition (J774.A1 [2]): inactive
COc1cc2nccc(Oc3cccc(NC(=O)c4cn(-c5ccc(F)cc5)c5ccccc5c4=O)c3)c2cc1OC | inactive | 51.3% |  | 
COc1cc2ncnc(Oc3cccc(NC(=O)c4cn(-c5ccc(F)c(Cl)c5)c5ccccc5c4=O)c3)c2cc1OC |  | 33.9% | 36% | 
COc1cc2nccc(Oc3ccc(NC(=O)c4cn(-c5ccc(F)cc5)c5ccccc5c4=O)cc3)c2cc1OC |  | 77.4% | 83.1% | Activity (J774.A1 [3]): inactive; IC50 (J774.A1 [4]): 3.46 µM; inhibition (J774.A1 [4]; dose 1.25-10 µM, time 24.5 hrs): Dose-Dependent Effect; IC50 (J774.A1 [5]): 2.33 µM; inhibition (J774.A1 [5]; dose 1.25-10 µM, time 24.5 hrs): Dose-Dependent Effect
COc1cc2ncnc(Oc3ccc(NC(=O)c4cn(-c5ccc(Br)cc5F)c5ccccc5c4=O)cc3)c2cc1OC | inactive | 13.3% |  | 
COc1cc2nccc(Oc3ccc(NC(=O)c4cn(-c5ccc(OC(F)(F)F)cc5)c5ccccc5c4=O)cc3)c2cc1OC |  | 50.5% | 67.6% | 
COc1cc2ncnc(Oc3cccc(NC(=O)c4cn(-c5ccc(F)cc5)c5ccccc5c4=O)c3)c2cc1OC | inactive | 45.4% |  | 
COc1cc2ncnc(Oc3cccc(NC(=O)c4cn(-c5ccc(Cl)cc5)c5ccccc5c4=O)c3)c2cc1OC | inactive | 32.3% |  | 
COc1cc2nccc(Oc3ccc(NC(=O)c4cn(-c5ccc(Br)cc5F)c5ccccc5c4=O)cc3)c2cc1OC | inactive | 26.7% |  | 
C[C@@H]1C[C@H]2[C@@H]3CCC4=CC(=O)C=C[C@]4(C)[C@@]3(F)[C@@H](O)C[C@]2(C)[C@@]1(O)C(=O)CO |  |  |  | Activity (Mus musculus [6]): Active; Activity (Mus musculus [7]): Active; Activity (Mus musculus [8]): Active; Activity (Mus musculus [9]): Active; Activity (Mus musculus [10]): Active; Activity (Mus musculus [11]): Active; Activity (Mus musculus [12]): Active; Activity (Mus musculus [13]): Active; Activity (Mus musculus [14]): Active; Activity (Mus musculus [15]): Active; Activity (Mus musculus [16]): Active; Activity (Mus musculus [17]): Active; Activity (Mus musculus [18]): Active
COc1cc2ncnc(Oc3ccc(NC(=O)c4cn(-c5ccc(F)c(Cl)c5)c5ccccc5c4=O)cc3)c2cc1OC |  | 39.6% | 48% | 
COc1cc2ncnc(Oc3cccc(NC(=O)c4cn(-c5ccc(Br)cc5)c5ccccc5c4=O)c3)c2cc1OC | inactive | 20.4% |  | 
COc1cc2ncnc(Oc3ccc(NC(=O)c4cn(-c5ccc(OC(F)(F)F)cc5)c5ccccc5c4=O)cc3)c2cc1OC |  | 35.9% | 54.9% | 
COc1cc2nccc(Oc3cccc(NC(=O)c4cn(-c5ccc(Br)cc5)c5ccccc5c4=O)c3)c2cc1OC | inactive | 37.1% |  | 
COc1cc2nccc(Oc3cccc(NC(=O)c4cn(-c5ccc(OC(F)(F)F)cc5)c5ccccc5c4=O)c3)c2cc1OC |  | 66.4% | 33.3% | 
COc1cc2ncnc(Oc3ccc(NC(=O)c4cn(-c5ccccc5)c5ccccc5c4=O)cc3)c2cc1OC |  | 38.1% | 30.5% | 
COc1cc2ncnc(Oc3cccc(NC(=O)c4cn(-c5ccc(OC(F)(F)F)cc5)c5ccccc5c4=O)c3)c2cc1OC |  | 10.4% | 7.66% | 
COc1cc2nccc(Oc3cccc(NC(=O)c4cn(-c5ccc(Br)cc5F)c5ccccc5c4=O)c3)c2cc1OC | inactive | 52.9% |  | 
COc1cc2nccc(Oc3ccc(NC(=O)c4cn(-c5ccc(Br)cc5)c5ccccc5c4=O)cc3)c2cc1OC |  | 41.7% | 71.7% | 
COc1cc2ncnc(Oc3ccc(NC(=O)c4cn(-c5ccc(Br)cc5)c5ccccc5c4=O)cc3)c2cc1OC |  |  | 22.4% | inhibition (J774.A1 [2]): inactive
